In ChEMBL document CHEMBL5316280, “Development of N-(1-Adamantyl)benzamides as Novel Anti-Inflammatory Multitarget Agents Acting as Dual Modulators of the Cannabinoid CB2 Receptor and Fatty Acid Amide Hydrolase” (J Med Chem, 2023):
Calls of active or inactive are those of the source. No cut-off for these calls is given here.

What was measured:
[1] = tested on: THP-1; experiment: Antiinflammatory activity in human THP-1 macrophages assessed as increase in IL-10 level incubated for 24 hrs by ELISA based qRT-PCR analysis; format: functional, cell-based
Method in brief: (§1)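 THP-1 cells were seeded at 1 x 10⁵ cells/ml for 48 h. For macrophages, cells were differentiated with 0.01 µM PMA for 48 h; monocytes received no PMA. Cells were then given 24 h with or without 10 µg/ml LPS, plus ligands alone or with the CB2R inverse agonist JTE907 (10 µM). Cytokines were measured in 5 µL supernatant (from 1 x 10⁴ cells) by ProQuantum immunoassay, read as pg/ml from kit titration curves; n=3.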

[2] = target: Cannabinoid receptor 1 (Homo sapiens, UniProt P21554); experiment: Agonist activity at human CB1 receptor in CHO cells incubated for 15 mins by plate reader analysis
[3] = tested on: THP-1; experiment: Antiinflammatory activity in human THP-1 macrophages assessed as decrease in IL-6 level incubated for 24 hrs in presence of […] by ELISA based qRT-PCR analysis; format: functional, cell-based; method in brief: as §1
[4] = target: Cannabinoid receptor 2 (Mus musculus, UniProt P47936); experiment: Agonist activity at mouse CB2 receptor transfected in CHO-K1 cells assessed as beta2-arrestin recruitment incubated for 90 mins by luminescence based assay; format: functional, cell-based
Method in brief: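 PathHunter eXpress kit using mouse CB2 receptor in CHO-K1 cells. Cells were seeded 48 h before the assay in kit medium. Compounds in cell plating reagent were incubated 90 min at 37 °C, 5% CO2. Working detection solution was then added for 60 min at room temperature to read β-arrestin recruitment.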

[5] = target: T1, Fatty-acid amide hydrolase 1 (Homo sapiens, UniProt O00519); experiment: Inhibition of recombinant human FAAH using AMC-AA as substrate preincubated for 10 mins followed by substrate addition measured after 2 hrs by fluorometric assay
T1 sequence (O00519 whole entry): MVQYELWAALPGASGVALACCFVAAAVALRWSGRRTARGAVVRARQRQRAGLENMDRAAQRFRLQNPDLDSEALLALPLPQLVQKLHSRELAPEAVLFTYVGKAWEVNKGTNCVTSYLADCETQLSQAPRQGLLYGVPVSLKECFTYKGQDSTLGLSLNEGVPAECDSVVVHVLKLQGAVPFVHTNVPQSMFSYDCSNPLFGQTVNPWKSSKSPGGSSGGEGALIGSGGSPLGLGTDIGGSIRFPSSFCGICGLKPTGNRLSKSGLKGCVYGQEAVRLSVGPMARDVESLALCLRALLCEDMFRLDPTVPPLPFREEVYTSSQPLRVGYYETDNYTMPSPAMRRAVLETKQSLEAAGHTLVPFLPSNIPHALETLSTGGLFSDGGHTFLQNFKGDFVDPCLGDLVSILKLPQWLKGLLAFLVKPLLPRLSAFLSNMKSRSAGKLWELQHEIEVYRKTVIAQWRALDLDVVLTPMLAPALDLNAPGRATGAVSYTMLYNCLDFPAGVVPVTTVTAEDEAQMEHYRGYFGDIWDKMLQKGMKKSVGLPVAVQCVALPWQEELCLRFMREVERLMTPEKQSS
Method in brief: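 Human recombinant FAAH preincubated with inhibitor at various concentrations in Tris-HCl 125 mM, Na₂EDTA 1 mM, pH 9.0, 10 min at room temperature with shaking. AMC-AA substrate then added (1 µM final); fluorescence read every 30 s for 2 h at 37 °C (ex 340/em 450 nm). Percent inhibition from no-inhibitor controls and no-enzyme blanks; IC50 from at least three independent runs in triplicate.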

[6] = tested on: THP-1; experiment: Antiinflammatory activity in human THP-1 monocytes assessed as increase in IL-10 level incubated for 24 hrs in presence of […] by ELISA based qRT-PCR analysis; format: functional, cell-based; method in brief: as §1
[7] = tested on: THP-1; experiment: Antiinflammatory activity in human THP-1 monocytes assessed as decrease in IFNgamma level incubated for 24 hrs in presence of […] by ELISA based qRT-PCR analysis; format: functional, cell-based; method in brief: as §1
[8] = tested on: THP-1; experiment: Antiinflammatory activity in human THP-1 monocytes assessed as decrease in IFNgamma level incubated for 24 hrs by ELISA based qRT-PCR analysis; format: functional, cell-based; method in brief: as §1
[9] = tested on: THP-1; experiment: Antiinflammatory activity in human THP-1 monocytes assessed as decrease in IL-1beta level incubated for 24 hrs in presence of […] by ELISA based qRT-PCR analysis; format: functional, cell-based; method in brief: as §1
[10] = tested on: THP-1; experiment: Antiinflammatory activity in human THP-1 monocytes assessed as decrease in IL-6 level incubated for 24 hrs by ELISA based qRT-PCR analysis; format: functional, cell-based; method in brief: as §1
[11] = tested on: THP-1; experiment: Antiinflammatory activity in human THP-1 monocytes assessed as decrease in TNFalpha level incubated for 24 hrs by ELISA based qRT-PCR analysis; format: functional, cell-based; method in brief: as §1
[12] = tested on: THP-1; experiment: Antiinflammatory activity in human THP-1 macrophages assessed as decrease in IFNgamma level incubated for 24 hrs by ELISA based qRT-PCR analysis; format: functional, cell-based; method in brief: as §1
[13] = tested on: THP-1; experiment: Antiinflammatory activity in human THP-1 macrophages assessed as decrease in TNFalpha level incubated for 24 hrs in presence of […] by ELISA based qRT-PCR analysis; format: functional, cell-based; method in brief: as §1
[14] = tested on: THP-1; experiment: Antiinflammatory activity in human THP-1 macrophages assessed as increase in IL-4 level incubated for 24 hrs by ELISA based qRT-PCR analysis; format: functional, cell-based; method in brief: as §1
[15] = target: T2, Cannabinoid receptor 2 (Homo sapiens, UniProt P34972); experiment: Agonist activity at human CB2 receptor overexpressed in CHO-K1 cells assessed as cAMP level incubated for 30 mins by luminescence based assay; format: functional, cell-based
Method in brief: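 CHO-K1 cells overexpressing human CB2R were plated at 30 000 cells/well and held overnight at 37 °C, 5% CO2. Test samples were added as dose–response solutions with NKH-477 to stimulate adenylate cyclase, then incubated 30 min at 37 °C. cAMP was detected by luminescence after cell lysis. Values were normalized to NKH-477 alone as 100% response. Three independent experiments were run in triplicate.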

[16] = target: T2, Cannabinoid receptor 2; experiment: Displacement of [3H]CP55940 from recombinant human CB2 receptor expressed in HEK293 cell membrane incubated for 90 mins by beta scintillation counter method; format: cell membranes
Method in brief: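 HEK293 membranes stably expressing human CB2 (50 µg protein/well) competed with 0.2 nM [3H]-CP55,940 (final) against test compound at 10⁻¹²–10⁻⁵ M in Tris-HCl 50 mM, EGTA 2.5 mM, MgCl₂ 5 mM, 0.1% fatty-acid-free BSA, pH 7.4; 90 min at 30 °C. Nonspecific binding defined with 10 µM GW405833.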

[17] = tested on: THP-1; experiment: Antiinflammatory activity in human THP-1 macrophages assessed as decrease in IL-1beta level incubated for 24 hrs by ELISA based qRT-PCR analysis; format: functional, cell-based; method in brief: as §1
[18] = tested on: THP-1; experiment: Antiinflammatory activity in human THP-1 monocytes assessed as decrease in TNFalpha level incubated for 24 hrs in presence of […] by ELISA based qRT-PCR analysis; format: functional, cell-based; method in brief: as §1
[19] = tested on: THP-1; experiment: Antiinflammatory activity in human THP-1 macrophages assessed as increase in IL-10 level incubated for 24 hrs in presence of […] by ELISA based qRT-PCR analysis; format: functional, cell-based; method in brief: as §1

T2 sequence (P34972 whole entry): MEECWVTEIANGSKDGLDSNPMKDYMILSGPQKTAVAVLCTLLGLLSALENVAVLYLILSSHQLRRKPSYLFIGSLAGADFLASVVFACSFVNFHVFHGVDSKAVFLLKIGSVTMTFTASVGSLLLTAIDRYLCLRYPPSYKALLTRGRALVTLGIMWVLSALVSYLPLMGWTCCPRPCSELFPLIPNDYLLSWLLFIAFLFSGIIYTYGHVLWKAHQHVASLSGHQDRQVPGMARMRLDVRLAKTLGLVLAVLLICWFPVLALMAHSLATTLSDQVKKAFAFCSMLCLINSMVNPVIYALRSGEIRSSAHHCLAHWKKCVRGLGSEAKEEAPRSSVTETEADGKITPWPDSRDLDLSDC
Sequence of Cannabinoid receptor 2 (Mus musculus, UniProt P47936) (P47936 whole entry): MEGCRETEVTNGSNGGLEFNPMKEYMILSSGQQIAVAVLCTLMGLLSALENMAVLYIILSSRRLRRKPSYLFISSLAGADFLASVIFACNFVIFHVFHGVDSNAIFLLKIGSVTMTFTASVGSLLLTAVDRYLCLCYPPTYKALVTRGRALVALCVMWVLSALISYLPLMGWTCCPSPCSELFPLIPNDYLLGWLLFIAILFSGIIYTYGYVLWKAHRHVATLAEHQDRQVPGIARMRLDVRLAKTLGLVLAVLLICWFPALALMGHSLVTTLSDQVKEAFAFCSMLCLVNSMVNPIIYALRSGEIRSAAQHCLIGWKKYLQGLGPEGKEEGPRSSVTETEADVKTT
Sequence of Cannabinoid receptor 1 (P21554 whole entry): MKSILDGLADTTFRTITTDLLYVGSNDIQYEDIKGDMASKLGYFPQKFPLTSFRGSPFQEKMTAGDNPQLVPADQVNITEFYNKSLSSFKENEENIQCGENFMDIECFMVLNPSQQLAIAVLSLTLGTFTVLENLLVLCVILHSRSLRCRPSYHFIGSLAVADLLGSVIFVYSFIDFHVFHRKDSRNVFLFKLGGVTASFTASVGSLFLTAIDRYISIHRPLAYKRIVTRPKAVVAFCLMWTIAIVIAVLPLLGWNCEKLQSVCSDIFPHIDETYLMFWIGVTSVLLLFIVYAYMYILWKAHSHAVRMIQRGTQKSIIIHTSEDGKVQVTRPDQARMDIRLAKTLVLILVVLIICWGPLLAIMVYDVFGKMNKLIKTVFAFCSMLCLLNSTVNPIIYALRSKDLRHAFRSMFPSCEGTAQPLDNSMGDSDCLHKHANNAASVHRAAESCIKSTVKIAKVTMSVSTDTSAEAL

SMILES | Activity [1] | EC50 [2] [nM] | Activity [3] | EC50 [4] [nM] | IC50 [5] [nM] | Activity [6] | Activity [7] | Activity [8] | Activity [9] | Activity [10] | Activity [11] | Activity [12] | Activity [13] | Activity [14] | EC50 [15] [nM] | Ki [16] [nM] | Activity [17] | Activity [18] | Activity [19]
O=C(NC12CC3CC(CC(C3)C1)C2)c1ccccc1OCc1ccccc1 | Active | 489 | inactive | 51.8 | 4000 | inactive | inactive | Active | inactive | inactive | Active | Active | inactive | Active | 124 | 14.8 | Active | inactive | inactive
O=C(NC12CC3CC(CC(C3)C1)C2)c1ccccc1OCC1CCCCC1 | Active | 253 | inactive | 10.7 | 3400 | inactive | inactive | Active | inactive | Active | Active | Active | inactive | Active | 283 | 20.1 | Active | inactive | inactive
CCCCCOc1ccccc1C(=O)NC12CC3CC(CC(C3)C1)C2 | Active | 106 | inactive | 23.8 | 6200 | inactive | inactive | Active | inactive | inactive | Active | Active | inactive | Active | 86.9 | 10.8 | Active | inactive | inactive
